In ChEMBL document CHEMBL1153879, “Synthesis and pharmacokinetic evaluation of novel N-acyl-cordycepin derivatives with a normal alkyl chain” (Eur J Med Chem, 2009):

Legend:
[1] = Tmax in C57BL/6 mouse at 0.5 umol/kg, po; type: ADME, organism-based; details: in vivo
In short: (§1)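 Male C57BL/6 mice (20±2 g, 7 weeks old) received a single oral dose in 2% Tween-80 aqueous solution. Blood was extracted with MeOH or EtOAc, depending on the compound, and assayed by HPLC. Parameters were derived from the mean profiles (n=5).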

[2] = Cmax in C57BL/6 mouse at 0.5 umol/kg, po; type: ADME, organism-based; design: dose 0.5 umol/kg, route oral; details: in vivo; in short: as §1
[3] = AUC in C57BL/6 mouse at 0.5 umol/kg, po; type: ADME, organism-based; details: plasma; in short: as §1
[4] = Half life in C57BL/6 mouse at 0.5 umol/kg, po; type: ADME, organism-based; details: in vivo; in short: as §1
Mus musculus [5] = test: Tmax in C57BL/6 mouse at 0.5 umol/kg, po assessed as transformed cordycepin levels; type: ADME, organism-based; details: in vivo; in short: as §1
Mus musculus [6] = test: AUC in C57BL/6 mouse at 0.5 umol/kg, po assessed as transformed cordycepin levels; type: ADME, organism-based, Plasma; details: in vivo, in the assay text read “500 umol/kg” for “0.5 umol/kg”; in short: as §1
Mus musculus [7] = test: Half life in C57BL/6 mouse at 0.5 umol/kg, po assessed as transformed cordycepin levels; type: ADME, organism-based; details: in vivo, in the assay text read “500 umol/kg” for “0.5 umol/kg”; in short: as §1
Mus musculus [8] = test: Cmax in C57BL/6 mouse at 500 umol/kg, po assessed as transformed cordycepin levels; details: in vivo
Mus musculus [9] = test: Half life in C57BL/6 mouse at 500 umol/kg, po assessed as transformed cordycepin levels; details: in vivo

Tmax [1] [h]	Cmax [2] [µM]	AUC [3] [µM·h]	half-life [4] [h]	Tmax (Mus musculus [5]) [h]	AUC (Mus musculus [6]) [µM·h]	t1/2 (Mus musculus [7]) [h]	Cmax (Mus musculus [8]) [µM]	t1/2 (Mus musculus [9]) [h]	SMILES
5	310	1310	6.8	7	83.7	9.4	20.6	–	CCCCCCCC(=O)Nc1ncnc2c1ncn2[C@@H]1O[C@H](CO)C[C@H]1O
6	160	672	8.3	8	69.1	–	15	10.5	CCCCCCCCCCCC(=O)Nc1ncnc2c1ncn2[C@@H]1O[C@H](CO)C[C@H]1O
1.5	10.1	19.2	2.1	1.5	19.2	2.1	10.1	–	Nc1ncnc2c1ncn2[C@@H]1O[C@H](CO)C[C@H]1O [CORDYCEPIN]
3	120	356	4.4	5	59.9	7.5	14.1	–	CCC(=O)Nc1ncnc2c1ncn2[C@@H]1O[C@H](CO)C[C@H]1O
8	22.1	32.5	8.6	10	3.7	10.8	2.2	–	CCCCCCCCCCCCCCCCCC(=O)Nc1ncnc2c1ncn2[C@@H]1O[C@H](CO)C[C@H]1O
